S1P4 antag = blocks the human S1P4 receptor; O95977; S1P4-expressing cells, antagonist mode, reporter read-out; inhibition, % at 4.98 µM; 220,000 tested, 0.26% active; in the data active = inhibition above about 29%
Target sequence (O95977 whole entry, looked up): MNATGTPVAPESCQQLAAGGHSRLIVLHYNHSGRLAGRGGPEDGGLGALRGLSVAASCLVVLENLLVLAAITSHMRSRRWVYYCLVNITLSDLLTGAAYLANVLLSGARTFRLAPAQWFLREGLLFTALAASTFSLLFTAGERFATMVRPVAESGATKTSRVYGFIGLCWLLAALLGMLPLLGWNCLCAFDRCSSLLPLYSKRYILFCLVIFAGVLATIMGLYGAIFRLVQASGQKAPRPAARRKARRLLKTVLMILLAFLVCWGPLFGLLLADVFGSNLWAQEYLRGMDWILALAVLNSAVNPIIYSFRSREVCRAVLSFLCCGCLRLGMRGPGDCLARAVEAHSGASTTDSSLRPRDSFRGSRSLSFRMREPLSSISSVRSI
S1P4 ag = agonists of human S1P4 receptor; 220,000 tested, 0.35% active; O95977; S1P4-expressing cell line, agonist reporter assay; activation, % at 4.98 µM; in the data active = activation above about 11%
S1P3 antag = blocks the human S1P3 receptor | inhibition, % at 4.98 µM | AID 485 | Q99500 | 170,000 tested, 0.27% active | CHO S1P3 NFAT-BLA reporter, FRET fluorescence, antagonist mode;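 active = inhibition above the plate cutoff, the mean inhibition of test wells on that plate plus 3 SD, cut at about 28% in these data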;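 note: cells challenged with S1P at its EC80 of 0.8 µM; blue over green emission ratio from cleaved BLA substrate after 4 h stimulation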
Lmaj promast = reduces viability of Leishmania major promastigotes; resazurin fluorescence viability; inhibition, % at 10 µM; 200,000 tested, 9% active; AID 1063; in the data active = inhibition above about 50%;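 note: promastigotes grown with compound for 44 hours at 28 °C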
Mdm2 ligase inh = blocks human Mdm2 ubiquitin ligase activity; signal enhancement, % at 5 µM; cell-based MDM2 ubiquitination luciferase reporter, 2 h; 0 = plate control, 100 = twice control, blank-subtracted; 210,000 tested, 0.11% active; Q00987;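 active = signal enhancement of 30% or more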;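 note: luminescence tracks abundance of the self-degrading MDM2-luciferase fusion protein; higher signal means inhibition of MDM2 E3 ligase activity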
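Test system: mammalian cells stably expressing self-ubiquitinating, self-degrading MDM2 E3–luciferase fusion; Amount: 2000 cells in each well; Medium: DMEM; Schedule: 4 h settle plus 2 h compound, 37 °C; Technique: SteadyLite luciferase luminescence after 15 min room-temperature reagent incubation; Benchmarks: plate control and blank wells.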
Numbers stand for hits; n = inactive; x = not tested or not shown. This excerpt belongs to a sample that is enriched for hits.

SMILES	S1P4 antag	S1P4 ag	S1P3 antag	Lmaj promast	Mdm2 ligase inh
CC(/C=N/NC(=O)Cn1cnc2c1c(=O)n(C)c(=O)n2C)=C\c1ccccc1	n	n	n	n	n
CCOC(=O)C1=C(O)/C(=C/c2ccc(OCC(=O)O)c(OCC)c2)SC1=Nc1ccc(OC)cc1	n	n	n	62	n
CCc1nnc(NC(=O)CSc2nnc(-c3ccccc3O)n2-c2ccc(C)cc2C)s1	n	n	n	99	n
COc1cccc(/C=C/C(=O)Nc2cccc(C(C)=O)c2)c1OC	n	n	n	n	n
CCn1c(/C=C/N(C)c2ccccc2)[n+](CC)c2ccc(Cl)cc21	n	n	x	100.2	n
COc1cccc(-n2c(SCc3cc(=O)oc4cc(O)c(O)cc34)nc3ccccc3c2=O)c1	n	n	n	n	n
O=C(NCC1CCCO1)C(c1cccs1)N(C(=O)c1ccc(CN2CCOCC2)o1)c1ccc(Cl)cc1 (stereo unspecified)	n	n	n	n	n
CC(SCc1ccccc1)C(=O)N/N=C/c1ccc2c(c1)OCO2 (stereo unspecified)	n	n	x	75	n
Cc1ccc(Oc2ccc(C(F)(F)F)cc2[N+](=O)[O-])c([N+](=O)[O-])n1	n	n	n	x	n
CC(=O)OCC(=O)[C@H]1CC[C@H]2[C@@H]3CCC4=CC(=O)CC[C@]4(C)[C@H]3CC[C@]12C	n	n	n	100	x
CCC(=O)OCCNc1cc(SCCC(=O)OC)c2nonc2c1[N+](=O)[O-]	n	n	n	n	x
Cc1onc(-c2c(Cl)cccc2Cl)c1C(=O)N1CCc2ccccc2C1	n	n	x	95	n
c1ccc2c(c1)CC1(CCCC1)N=C2N1CCOCC1	n	n	n	x	n
CCOC(=O)Cc1c(C)nc2cc(-c3ccc(Cl)cc3)[nH]n2c1=O	n	n	n	n	n
C=CCc1ccccc1OCC(O)CN1CCN(c2ccc(C)cc2)CC1 (stereo unspecified)	n	n	n	69.3	n
CC(C)(C)C(=O)NCCN1C(=O)S/C(=C\c2ccc([N+](=O)[O-])cc2)C1=O	n	n	n	57	n
Cc1cccc(C)c1OC1(c2ccccc2)OC(=O)c2ccccc21 (stereo unspecified)	n	n	x	98.3	n
Cc1cccc(Cl)c1OCCCCn1ccnc1	n	n	n	98	n
COc1cc(NS(=O)(=O)c2ccc(C)cc2)c2ncccc2c1	n	n	n	99	n
Oc1c(N=NC(=S)Nc2ccccc2F)c2ccccc2n1Cc1ccc(Cl)cc1	n	n	n	95.7	n
Cc1ccc(OCc2nnc(SCC(=O)Nc3ccc4c(c3)OCCO4)n2Cc2ccco2)cc1	n	n	n	96.0	n
Cc1cccc(OCC(=O)O/N=C(\N)c2ccc(Br)cc2)c1	n	n	n	x	n
Cc1sc(NC(=O)Cc2ccc3c(c2)OCO3)nc1-c1ccc2c(c1)CCN2C(=O)c1ccc(F)cc1	n	n	n	86.5	n
COc1cccc(-c2nc(N3CCN(c4ccccc4)CC3)c3ccccc3n2)c1O	n	n	x	n	n
Cc1ccc(Cn2cc(S(=O)(=O)c3ccc(C(C)C)cc3)c(=O)c3cc4c(cc32)OCO4)cc1	n	n	n	65.2	n
SMILES	S1P4 antag	S1P4 ag	S1P3 antag	Lmaj promast	Mdm2 ligase inh
O=C(c1cc(N2C(=O)C3C4CCC(C4)C3C2=O)ccc1Cl)N1CCN(c2ccccc2)CC1 (stereo unspecified)	n	n	n	71.7	n
CC(=O)Nc1ccc2c(CSc3nnc(N)s3)cc(=O)oc2c1	n	n	n	x	n
CCOc1ccc(-n2c(-c3ccccc3)c[n+]3c2CCCCC3)cc1	n	n	n	100.3	n
CCCc1ccc(C2C3=C(CC(C)(C)CC3=O)NC3=C2C(=O)c2ccccc23)cc1 (stereo unspecified)	n	n	x	87.8	n
Cc1cc2nc(N)sc2cc1[N+](=O)[O-]	n	n	x	n	n
O=C(NNc1cc(C(F)(F)F)nc2ccccc12)Nc1cccc(Cl)c1	n	n	n	x	n
O=C(c1ccccc1)N1CCN(C(=S)NCCc2ccccc2)CC1	n	n	n	53	n
CCCCC(=O)NCc1ccc(Cl)cc1	n	n	n	n	n
COc1cc(C(=O)ON=C2C(C)=CC(=O)C=C2C)cc(OC)c1OC	n	n	x	74.1	n
O=C(Cc1ccccc1F)Nc1nc(-c2cccs2)cs1	n	n	n	n	n
COc1ccccc1N1CCN(C(=O)CCN2C(=O)c3cccc4cccc(c34)C2=O)CC1	n	n	n	n	n
C=CCN(c1ccccc1)S(=O)(=O)c1ccc(Cl)c(C(=O)OCC(=O)N(C)C2CCS(=O)(=O)C2)c1 (stereo unspecified)	n	n	n	n	n
CC1CCN(C(=S)NC(=O)c2cccs2)CC1	n	n	n	n	n
Cc1cc(C)n(CC(O)Cn2c3ccccc3c3ccccc32)n1 (stereo unspecified)	n	n	x	n	n
CCOC(=O)C1CCN(S(=O)(=O)c2cc(Cl)c(C)cc2OC)CC1	n	n	n	91	n
CC(C)NC(=S)N1CCN(S(=O)(=O)c2cccc(C(F)(F)F)c2)CC1	n	n	n	95.2	n
CCN1CCN(CCCNC(=O)C2c3ccccc3C(=O)N(c3ccc(OC)cc3)C2c2ccc(OC)cc2)CC1 (stereo unspecified)	n	n	n	n	n
Cc1ccc(C(=O)N[C@H](C(=O)Nc2cc(Cl)cc(Cl)c2)C(C)C)cc1	n	n	n	n	n
CCO[C@@H]1OC(C(=O)N2CCN(C)CC2)=C[C@H](c2ccc(C(F)(F)F)cc2)[C@H]1CCCO	n	n	n	n	x
Cc1ccc(-c2nnc(Cc3ccc(Cl)cc3)o2)cc1	n	n	x	n	n
O=C(CN1CC(c2ccccc2)CC1=O)N/N=C/c1cc(Br)ccc1O (stereo unspecified)	n	n	n	98.0	x
O=C(/C=C/c1ccccc1Cl)c1ccccc(=O)c1O	n	n	n	100	n
CCC(C)C(NS(=O)(=O)c1ccc(C)cc1)C(=O)NCCN1CCOCC1 (stereo unspecified)	x	x	n	x	x
C[n+]1c(/C=C/c2ccc3c(c2)OCO3)ccc2ccccc21	n	n	n	76.6	n
COc1cc2c(cc1OC)C(Nc1ccccc1)=NC(C)(C)C2	n	n	n	n	n
Cc1nc(C)c(/C(O)=C/c2nc3ccccc3oc2=O)s1	n	n	n	76	n
COc1ccc(-c2cc(-c3cccs3)c(C#N)c(SCC(=O)NCc3ccccc3OC)n2)cc1	n	n	x	90.6	n
COc1ccc(Nc2nc(-c3ccc(OC)cc3)cs2)cc1	n	n	n	n	x
CCCCOC(=O)C1=C(C)Nc2ncnn2C1c1cccc(OC)c1 (stereo unspecified)	n	n	n	61	n
C/C(=N\NC(=O)C1(C)CC1(Br)Br)c1cccc(NC(=O)C(C)(C)C)c1 (stereo unspecified)	n	n	n	60	n
